Laboratory results: ChEMBL document CHEMBL1144992, “Unsymmetrical DNA cross-linking agents: combination of the CBI and PBD pharmacophores” (J Med Chem, 2003)

Assays:
EMT6 = experiment: In vitro cellular toxicity against murine mammary carcinoma EMT6 cell line after 4 hr of compound exposure; type: functional, cell-based; settings: Mus musculus, EMT6, 4 h
Outline: (§1)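 Cells exposed to drug for 4 h, then stained with sulforhodamine B 3 days later. IC50 interpolated as the concentration reducing cell density to 50% of same-plate controls. Values are the mean of 2-6 experiments.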

UV4 = experiment: In vitro cellular toxicity against chinese hamster UV4 cell line after 4 hr of compound exposure; type: functional, cell-based; settings: Cricetulus griseus, UV4, 4 h; outline: as §1
CHO-AA8 = experiment: In vitro cellular toxicity against chinese hamster AA8 cell line after 4 hr of compound exposure; type: functional, cell-based; settings: Cricetulus griseus, CHO-AA8, 4 h; outline: as §1
SK-OV-3 [1] = experiment: In vitro cellular toxicity against human ovarian carcinoma SKOV3 cell line after 4 hr of compound exposure; type: functional, cell-based; settings: SK-OV-3, 4 h; outline: as §1
[2] = Ratio of LC50 values between the least sensitive and most sensitive human cancer cell lines; type: functional
Outline: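 NCI 60-cell-line panel covering nine tissue types. LC50 is concentration producing 50% reduction in cells. Value is ratio of LC50 for least sensitive versus most sensitive line.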

Nucleic Acid = experiment: Tested for its ability to cross-link linearized plasmid DNA pcDNA3 following 18 hr of exposure at 37 degree celsius; type: functional
Outline: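 EcoRI-linearized pcDNA3 plasmid (5400 bp), 3'-end labelled with α-32P-dATP by Klenow. 50 ng DNA incubated with drug (DMSO) in TE pH 7.5, 10 µL final volume, 18 h at 37 °C. Denatured with NaOH strand-separation buffer for 5-10 min, then run on 0.8% agarose gel. Double-stranded fraction quantified by phosphorimaging. At least five concentrations tested, 2-4 assays. C50 taken from a 3-parameter logistic fit capped at 100%.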

[3] = test system: Panel (Carcinoma cell lines); experiment: In vitro drug concentration required for 50% inhibition of 60 different human cancer cell lines compared to controls; type: functional
Mus musculus [4] = experiment: Average time for WiDr tumor xenograft to reach a diameter of 17 mm following single intravenous injection at day 0 where tumor diameter was 8 mm in mice; type: functional
Outline: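 Subcutaneous flank implant of WiDr cells (10^7 cells/mouse) in female CD-1 nude mice. Randomised at mean tumour diameter 8 mm (5-11 mice/group). Single iv dose at predetermined MTD, formulated in 100% DMSO at 0.001 mL/g, on day 0. Calipers used until mean diameter reached 17 mm, then culled. Values are average days to end point; ANOVA with Dunnett's test.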

Mus musculus [5] = experiment: In vivo maximum tolerated dose for single intravenous injection in non-tumor-bearing C3H/HeN mice; type: functional
Outline: (§2)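 Female non-tumour-bearing C3H/HeN mice received a single ip or iv injection in 100% DMSO at 0.001 mL/g. Doses stepped in 1.33-fold increments on a fixed scale, with 60-day observation. MTD defined as highest dose giving no deaths in a group of 6 and ≤15% mean body weight loss on day 4. Ratio is iv MTD over ip MTD.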

Mus musculus [6] = experiment: In vivo maximum tolerated dose for single intraperitoneal injection in non tumor-bearing C3H/HeN mice; type: functional; outline: as §2
SK-OV-3 [7] = experiment: In vitro cytotoxicity against human tumor SKOV3 cell line was measured as concentration to reduce [3H]thymidine uptake to 50% of that of the controls; type: functional, cell-based; settings: SK-OV-3, 5 days
Outline: (§3)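 Cell suspensions exposed to drug continuously for 5 days. [3H]thymidine (0.25 µCi/mL, 0.1 µM) plus 5-fluoro-2'-deoxyuridine (0.1 µM) added 4 h before termination. Pronase 2 mg/mL in 4 mM Na4EDTA released adherent cells before aspiration and filtration. IC50 interpolated against same-plate controls. Mean of 2-3 experiments, some single determinations.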

COLO 205 = experiment: In vitro cytotoxicity against human tumor COLO 205 cell line was measured as concentration to reduce [3H]thymidine uptake to 50% of that of the controls; type: functional, cell-based; settings: COLO 205, 5 days; outline: as §3
[8] = Ratio of maximum tolerated dose of intravenous to intraperitoneal injection in mice; type: functional; outline: as §2
WiDr = experiment: In vitro cytotoxicity against human tumor WiDr cell line was measured as concentration to reduce [3H]thymidine uptake to 50% of that of the controls; type: functional, cell-based; outline: as §3
HT-29 = experiment: In vitro cytotoxicity against human tumor HT-29 cell line was measured as concentration to reduce [3H]thymidine uptake to 50% of that of the controls; type: functional, cell-based; settings: HT-29, 5 days; outline: as §3
SiHa = experiment: In vitro cytotoxicity against human tumor SiHa cell line was measured as concentration to reduce [3H]thymidine uptake to 50% of that of the controls; type: functional, cell-based; outline: as §3

## COc1cc2c(cc1O)N=C[C@@H]1CCCN1C2=O
EMT6
  IC50: 1100 nM
UV4
  IC50: 1500 nM
CHO-AA8
  IC50: 2000 nM
SK-OV-3 [1]
  IC50: 1900 nM

## CC(=O)N1C[C@@H](CCl)c2c1cc(O)c1ccccc21
EMT6
  IC50: 280 nM
UV4
  IC50: 59 nM
CHO-AA8
  IC50: 210 nM
SK-OV-3 [1]
  IC50: 360 nM

## COc1cc2c(cc1OCC(=O)N1C[C@H](CCl)c3c1cc(O)c1ccccc31)N=CC1CCCN1C2=O (single isomer, unassigned)
[2]
  Ratio: 200
EMT6
  IC50: 5 nM
UV4
  IC50: 6.1 nM
CHO-AA8
  IC50: 48 nM
Nucleic Acid
  C50: 1.21 µM
[3]
  GI50: 91 nM
SK-OV-3 [1]
  IC50: 16 nM

## COc1cc2cc(C(=O)N3C[C@@H](CCl)c4c3cc(O)c3ccccc43)[nH]c2c(OC)c1OC
EMT6
  IC50: 0.13 nM
UV4
  IC50: 0.09 nM
CHO-AA8
  IC50: 0.21 nM
SK-OV-3 [1]
  IC50: 0.29 nM

## COc1cc2c(cc1OCCCCCC(=O)N1CC(C)c3c1cc(O)c1ccccc31)N=C[C@@H]1CCCN1C2=O (stereo partly drawn)
EMT6
  IC50: 840 nM
UV4
  IC50: 2500 nM
CHO-AA8
  IC50: 4500 nM
SK-OV-3 [1]
  IC50: 2100 nM

## COc1cc2c(cc1OCCCCCC(=O)N1C[C@H](CCl)c3c1cc(O)c1ccccc31)N=CC1CCCN1C2=O (single isomer, unassigned)
Mus musculus [4]
  Time: 24.4 days
Mus musculus [5]
  MTD: 13.3 µM/kg
Mus musculus [6]
  MTD: 0.75 µM/kg
SK-OV-3 [7]
  IC50: 0.2 nM
COLO 205
  IC50: 0.18 nM
[2]
  Ratio: 2400
[8]
  MTD ratio: 17.7
EMT6
  IC50: 0.56 nM
WiDr
  IC50: 0.28 nM
UV4
  IC50: 1.5 nM
CHO-AA8
  IC50: 4.2 nM
Nucleic Acid
  C50: 0.13 µM
[3]
  GI50: 18 nM
SK-OV-3 [1]
  IC50: 3 nM
HT-29
  IC50: 0.25 nM
SiHa
  IC50: 0.2 nM

## COc1cc2c(cc1OCCCCC(=O)N1C[C@H](CCl)c3c1cc(O)c1ccccc31)N=CC1CCCN1C2=O (single isomer, unassigned)
[2]
  Ratio: 190
EMT6
  IC50: 12 nM
UV4
  IC50: 14 nM
CHO-AA8
  IC50: 40 nM
Nucleic Acid
  C50: 1.05 µM
[3]
  GI50: 130 nM
SK-OV-3 [1]
  IC50: 35 nM

## COc1cc2c(cc1OCCCCC(=O)N1C[C@@H](CCl)c3c1cc(O)c1ccccc31)N=C[C@@H]1CCCN1C2=O
[2]
  Ratio: 160
EMT6
  IC50: 3.1 nM
UV4
  IC50: 5.9 nM
CHO-AA8
  IC50: 11 nM
Nucleic Acid
  C50: 0.56 µM
[3]
  GI50: 79 nM
SK-OV-3 [1]
  IC50: 11 nM

## COc1cc2c(cc1OCCCOc1cc3c(cc1OC)C(=O)N1CCC[C@H]1C=N3)N=C[C@@H]1CCCN1C2=O [DSB-120]
Mus musculus [4]
  Time: 22.8 days
Mus musculus [5]
  MTD: 4.21 µM/kg
Mus musculus [6]
  MTD: 1 µM/kg
SK-OV-3 [7]
  IC50: 6.3 nM
COLO 205
  IC50: 7 nM
[8]
  MTD ratio: 4.21
EMT6
  IC50: 23 nM
WiDr
  IC50: 10 nM
UV4
  IC50: 86 nM
CHO-AA8
  IC50: 340 nM
Nucleic Acid
  C50: 0.029 µM
SK-OV-3 [1]
  IC50: 140 nM
HT-29
  IC50: 8.7 nM
SiHa
  IC50: 7.3 nM

## COc1cc2c(cc1OCCCCCC(=O)N1C[C@@H](CCl)c3c1cc(O)c1ccccc31)NC(=O)[C@@H]1CCCN1C2=O
EMT6
  IC50: 3.2 nM
UV4
  IC50: 13 nM
CHO-AA8
  IC50: 29 nM
SK-OV-3 [1]
  IC50: 6.2 nM

## COc1cc2c(cc1OCCC(=O)N1C[C@H](CCl)c3c1cc(O)c1ccccc31)N=CC1CCCN1C2=O (single isomer, unassigned)
[2]
  Ratio: 35
EMT6
  IC50: 300 nM
UV4
  IC50: 860 nM
CHO-AA8
  IC50: 1600 nM
Nucleic Acid
  C50: 7.9 µM
[3]
  GI50: 3200 nM
SK-OV-3 [1]
  IC50: 960 nM

## COc1cc2c(cc1OCCC(=O)N1C[C@@H](CCl)c3c1cc(O)c1ccccc31)N=C[C@@H]1CCCN1C2=O
[2]
  Ratio: 50
EMT6
  IC50: 51 nM
UV4
  IC50: 160 nM
CHO-AA8
  IC50: 240 nM
Nucleic Acid
  C50: 5 µM
[3]
  GI50: 500 nM
SK-OV-3 [1]
  IC50: 200 nM

## COc1cc2c(cc1OCCCC(=O)N1C[C@H](CCl)c3c1cc(O)c1ccccc31)N=CC1CCCN1C2=O (single isomer, unassigned)
[2]
  Ratio: 3200
EMT6
  IC50: 0.3 nM
UV4
  IC50: 0.83 nM
CHO-AA8
  IC50: 4 nM
Nucleic Acid
  C50: 0.025 µM
[3]
  GI50: 13 nM
SK-OV-3 [1]
  IC50: 1.9 nM

## COc1cc2c(cc1OCCCC(=O)N1C[C@@H](CCl)c3c1cc(O)c1ccccc31)N=C[C@@H]1CCCN1C2=O
Mus musculus [4]
  Time: 26 days
Mus musculus [5]
  MTD: 0.316 µM/kg
Mus musculus [6]
  MTD: 0.00316 µM/kg
SK-OV-3 [7]
  IC50: 0.021 nM
COLO 205
  IC50: 0.037 nM
[2]
  Ratio: >10000
[8]
  MTD ratio: 100
EMT6
  IC50: 0.03 nM
WiDr
  IC50: 0.014 nM
UV4
  IC50: 0.074 nM
CHO-AA8
  IC50: 0.13 nM
Nucleic Acid
  C50: 0.017 µM
[3]
  GI50: < 10 nM
SK-OV-3 [1]
  IC50: 0.14 nM
HT-29
  IC50: 0.021 nM
SiHa
  IC50: 0.012 nM

## CC(=O)N1C[C@H](CCl)c2c1cc(O)c1ccccc21
EMT6
  IC50: 12000 nM
UV4
  IC50: 1800 nM
CHO-AA8
  IC50: 14000 nM
SK-OV-3 [1]
  IC50: 14000 nM

## COc1cc2c(cc1OCCCCCC(=O)N1C[C@@H](CCl)c3c1cc(O)c1ccccc31)N=C[C@@H]1CCCN1C2=O
Mus musculus [4]
  Time: 40.8 days
Mus musculus [5]
  MTD: 0.178 µM/kg
Mus musculus [6]
  MTD: 0.0178 µM/kg
SK-OV-3 [7]
  IC50: 0.0033 nM
COLO 205
  IC50: 0.0035 nM
[2]
  Ratio: >10000
[8]
  MTD ratio: 10
EMT6
  IC50: 0.0078 nM
WiDr
  IC50: 0.0039 nM
UV4
  IC50: 0.023 nM
CHO-AA8
  IC50: 0.054 nM
Nucleic Acid
  C50: 0.022 µM
[3]
  GI50: < 10 nM
SK-OV-3 [1]
  IC50: 0.032 nM
HT-29
  IC50: 0.0027 nM
SiHa
  IC50: 0.0028 nM
